Results on 14 compounds are retold here after ChEMBL document CHEMBL1158122, “Anti-inflammatory, anti-tumor-promoting, and cytotoxic activities of constituents of marigold (Calendula officinalis) flowers” (J Nat Prod, 2006).

Series [1] in a line: Cytotoxicity against human Raji cells assessed as cell viability at 10 molar ratio. In kind it is cell-based. The conditions noted are these: read-out: Activity. The procedure, abridged: (§1)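 Raji cells were treated with 32 pmol TPA to induce EBV early antigen activation. The test agent was added at 10, 100, 500 or 1000 mol ratio relative to TPA, and Raji cell viability was measured alongside EA activation.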

Series [2] relates to Raji. The experiment in a line: Inhibition of TPA-induced EBV-early antigen activation in human Raji cells at 10 molar ratio relative to TPA. In kind it is cell-based. The arrangement: scale not given: the % may be the effect or the level left. Particulars: human gammaherpesvirus 4.
Series [3] in a line: Cytotoxicity against human Raji cells assessed as cell viability at 500 molar ratio. The series is classed as cell-based. Particulars: read-out: Activity. In outline: as §1
A short description of series [4]: Cytotoxicity against human Raji cells assessed as cell viability at 1000 molar ratio. In kind it is cell-based. The conditions noted are these: read-out: Activity. The procedure, abridged:
as §1

In series [5] the test system is Raji. The series can be described thus: Inhibition of TPA-induced EBV-early antigen activation in human Raji cells at 100 molar ratio relative to TPA. The series is classed as cell-based. Also on record: scale not given: the % may be the effect or the level left. The conditions noted are these: human gammaherpesvirus 4.
Series [6] concerns Raji. The experiment in a line: Inhibition of TPA-induced EBV-early antigen activation in human Raji cells at 1000 molar ratio relative to TPA. In kind it is cell-based. The arrangement: scale not given: the % may be the effect or the level left. The conditions noted are these: human gammaherpesvirus 4.
Series [7] can be described thus: Inhibition of TPA-induced EBV-early antigen activation in human Raji cells relative to TPA. The series is classed as cell-based, human gammaherpesvirus 4.
The test system of another series is Mus musculus. The experiment in a line: Antiinflammatory activity against TPA-induced ear edema in mouse. In kind it is functional. The procedure, abridged:
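Specific-pathogen-free female ICR mice were housed five per cage at 24 ± 2 °C. Inflammation was induced on the ear with TPA at 1 µg/ear, and the test agent was applied per ear. Ear edema inhibition was expressed as ID50 in mg per ear.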

The nature of series [8]: Cytotoxicity against human Raji cells assessed as cell viability at 100 molar ratio. The series is classed as cell-based. The conditions noted are these: read-out: Activity. In outline:
as §1

Series [9] concerns Raji. The series can be described thus: Inhibition of TPA-induced EBV-early antigen activation in human Raji cells at 500 molar ratio relative to TPA. The series is classed as cell-based. Also on record: scale not given: the % may be the effect or the level left. The conditions noted are these: human gammaherpesvirus 4.

For `COC(=O)[C@H]1O[C@@H](O[C@H]2CC[C@]3(C)[C@H]4CC=C5[C@@H]6CC(C)(C)CC[C@]6(C(=O)O[C@@H]6O[C@H](CO)[C@@H](O)[C@H](O)[C@H]6O)CC[C@@]5(C)[C@]4(C)CC[C@H]3C2(C)C)[C@H](O)[C@@H](O[C@@H]2O[C@H](CO)[C@H](O)[C@H](O)[C@H]2O)[C@@H]1O`, the viability at 10 molar ratio in series [1] was more than 80%. Also, the Activity in the series with Raji [2] came out at 100%; in the series on Raji [5] it was 74.3%; with Raji [6], 14.4%; with Raji [9] it was 52.1%. In addition, the viability at 500 molar ratio in [3] was more than 80%. In addition, the viability at 1000 molar ratio in [4] amounted to 70%. The IC50 in [7] is given as 480 molar ratio. Moreover, in the series with Mus musculus, the ID50 is 0.1 mg. For the same compound, the viability at 100 molar ratio in series [8] was more than 80%.
For `COc1ccc2c(c1)c(CC(=O)O)c(C)n2C(=O)c1ccc(Cl)cc1` [INDOMETHACIN], the ID50 with Mus musculus was 0.3 mg.
As for `COC(=O)[C@H]1O[C@@H](O[C@H]2CC[C@]3(C)[C@H]4CC=C5[C@@H]6CC(C)(C)CC[C@]6(C(=O)O[C@@H]6O[C@H](CO)[C@@H](O)[C@H](O)[C@H]6O)CC[C@@]5(C)[C@]4(C)CC[C@H]3C2(C)C)[C@H](O[C@@H]2O[C@H](CO)[C@@H](O)[C@H](O)[C@H]2O)[C@@H](O[C@@H]2O[C@H](CO)[C@H](O)[C@H](O)[C@H]2O)[C@@H]1O`, the viability at 10 molar ratio in series [1] is more than 80%. Moreover, the Activity is 100% in the series on Raji [2], 77.8% in the series on Raji [5], 16% with Raji [6] and 53.6% in the series with Raji [9]. Moreover, in series [3], the viability at 500 molar ratio is more than 80%. Further, in series [4], the viability at 1000 molar ratio amounted to 70%. Also, the IC50 in series [7] is 487 molar ratio. In the series with Mus musculus, this compound displayed an ID50 of 0.06 mg. Besides, the viability at 100 molar ratio in [8] was more than 80%.
As to `CC1=C(/C=C/C(C)=C/C=C/C(C)=C/C=C/C=C(C)/C=C/C=C(C)/C=C/C2=C(C)CCCC2(C)C)C(C)(C)CCC1` [BETA CAROTENE], in series [1], the viability at 10 molar ratio was more than 80%. Moreover, the Activity came to 100% in the series with Raji [2] and 8.6% in the series on Raji [6]. The viability at 500 molar ratio in series [3] is more than 80%. In [7], this compound returned an IC50 of 397 molar ratio. Further, in [8], the viability at 100 molar ratio is more than 80%.
For the compound `CCCCOC(=O)[C@H]1O[C@@H](O[C@H]2CC[C@]3(C)[C@H]4CC=C5[C@@H]6CC(C)(C)CC[C@]6(C(=O)O[C@@H]6O[C@H](CO)[C@@H](O)[C@H](O)[C@H]6O)CC[C@@]5(C)[C@]4(C)CC[C@H]3C2(C)C)[C@H](O)[C@@H](O[C@@H]2O[C@H](CO)[C@H](O)[C@H](O)[C@H]2O)[C@@H]1O`, the viability at 10 molar ratio in series [1] is more than 80%. In addition, the Activity with Raji [2] is 100%; in the series on Raji [5], 70.1%; with Raji [6] it was 5.4%; in the series on Raji [9] it was 41.5%. Further, in [3], the viability at 500 molar ratio is more than 80%. For the same compound, in [4], the viability at 1000 molar ratio turned out to be 70%. This compound also had an IC50 in series [7] of 471 molar ratio. This compound displayed an ID50 in the series with Mus musculus of 0.06 mg. The viability at 100 molar ratio in [8] is more than 80%.
Consider `COc1cc(-c2oc3cc(O)cc(O)c3c(=O)c2O[C@@H]2O[C@H](CO)[C@@H](O)[C@H](O)[C@H]2O[C@@H]2O[C@@H](C)[C@H](O)[C@@H](O)[C@H]2O)ccc1O`, for which the viability at 10 molar ratio in [1] was more than 80%. Moreover, the Activity in the series with Raji [2] was found to be 100%; in the series with Raji [5] it was 81.1%; in the series with Raji [6] it was 14.1%; in the series with Raji [9], 60%. In series [3], the viability at 500 molar ratio was more than 80%. The viability at 1000 molar ratio in [4] was 70%. In [7], this compound displayed an IC50 of 574 molar ratio. In series [8], the viability at 100 molar ratio was more than 80%.
In the case of `COc1cc(-c2oc3cc(O)cc(O)c3c(=O)c2O[C@@H]2O[C@H](CO[C@@H]3O[C@@H](C)[C@H](O)[C@@H](O)[C@H]3O)[C@@H](O)[C@H](O)[C@H]2O)ccc1O` [NARCISSIN], the viability at 10 molar ratio in [1] is more than 80%. The Activity was 100% in the series with Raji [2], 84.3% in the series on Raji [5], 16.3% in the series with Raji [6] and 62.4% with Raji [9]. Also, the viability at 500 molar ratio in [3] was more than 80%. Moreover, in series [4], the viability at 1000 molar ratio was 70%. In series [7], this compound returned an IC50 of 585 molar ratio. Further, in [8], the viability at 100 molar ratio is more than 80%.
As to `O=c1c(O[C@@H]2O[C@H](CO)[C@@H](O)[C@H](O)[C@H]2O)c(-c2ccc(O)c(O)c2)oc2cc(O)cc(O)c12` [ISOQUERCETIN], in series [1], the viability at 10 molar ratio is more than 80%. For the same compound, the Activity in the series with Raji [2] came to 100%; with Raji [5], 78.5%; with Raji [6] it was 14.1%; in the series with Raji [9], 58%. Besides, in series [3], the viability at 500 molar ratio was more than 80%. For the same compound, the viability at 1000 molar ratio in series [4] was 70%. This compound also yielded an IC50 in [7] of 570 molar ratio. For the same compound, the viability at 100 molar ratio in [8] is more than 80%.
In the case of `CC1(C)CC[C@]2(C(=O)O[C@@H]3O[C@H](CO)[C@@H](O)[C@H](O)[C@H]3O)CC[C@]3(C)C(=CC[C@@H]4[C@@]5(C)CC[C@H](O[C@@H]6O[C@H](C(=O)O)[C@@H](O)[C@H](O[C@@H]7O[C@H](CO)[C@H](O)[C@H](O)[C@H]7O)[C@H]6O[C@@H]6O[C@H](CO)[C@@H](O)[C@H](O)[C@H]6O)C(C)(C)[C@@H]5CC[C@]43C)[C@@H]2C1` [CALENDULAGYCOSIDE A], the viability at 10 molar ratio in series [1] is more than 80%. Also, the Activity in the series on Raji [2] is 75.3%; in the series with Raji [5], 75.3%; in the series with Raji [6] it was 15.8%; with Raji [9], 52.3%. Moreover, the viability at 500 molar ratio in series [3] was more than 80%. For the same compound, the viability at 1000 molar ratio in [4] is 70%. The compound also had an IC50 in series [7] of 484 molar ratio. In the series on Mus musculus, this compound had an ID50 of 0.32 mg. The viability at 100 molar ratio in [8] was more than 80%.
With `CCCCOC(=O)[C@H]1O[C@@H](O[C@H]2CC[C@]3(C)[C@H]4CC=C5[C@@H]6CC(C)(C)CC[C@]6(C(=O)O[C@@H]6O[C@H](CO)[C@@H](O)[C@H](O)[C@H]6O)CC[C@@]5(C)[C@]4(C)CC[C@H]3C2(C)C)[C@H](O[C@@H]2O[C@H](CO)[C@@H](O)[C@H](O)[C@H]2O)[C@@H](O[C@@H]2O[C@H](CO)[C@H](O)[C@H](O)[C@H]2O)[C@@H]1O`, the viability at 10 molar ratio in series [1] is more than 80%. The Activity in the series on Raji [2] came to 100%; in the series with Raji [5], 71.6%; in the series on Raji [6], 10.6%; with Raji [9], 43.2%. The viability at 500 molar ratio in [3] is more than 80%. For the same compound, the viability at 1000 molar ratio in series [4] amounted to 70%. The compound further displayed an IC50 in series [7] of 480 molar ratio. For the same compound, the ID50 with Mus musculus is 0.06 mg. In [8], the viability at 100 molar ratio is more than 80%.
In the series with Mus musculus, `C[C@]12CCC(=O)C=C1CC[C@@H]1[C@@H]2[C@@H](O)C[C@@]2(C)[C@H]1CC[C@]2(O)C(=O)CO` [HYDROCORTISONE] had an ID50 of 0.03 mg.
For `CC1(C)CC[C@]2(C(=O)O[C@@H]3O[C@H](CO)[C@@H](O)[C@H](O)[C@H]3O)CC[C@]3(C)C(=CC[C@@H]4[C@@]5(C)CC[C@H](O[C@@H]6O[C@H](C(=O)O)[C@@H](O)[C@H](O[C@@H]7O[C@H](CO)[C@H](O)[C@H](O)[C@H]7O)[C@H]6O)C(C)(C)[C@@H]5CC[C@]43C)[C@@H]2C1` [CALENDULAGYCOSIDE C], the viability at 10 molar ratio in [1] was more than 80%. In addition, the Activity in the series on Raji [2] worked out at 100%; with Raji [5], 73.1%; with Raji [6], 13.2%; with Raji [9], 51%. The viability at 500 molar ratio in series [3] is more than 80%. Besides, in [4], the viability at 1000 molar ratio is 70%. This compound also showed an IC50 in series [7] of 475 molar ratio. In the series on Mus musculus, this compound registered an ID50 of 0.2 mg. Moreover, the viability at 100 molar ratio in [8] is more than 80%.
For `C[C@@H]1O[C@@H](OC[C@H]2O[C@@H](Oc3c(-c4ccc(O)c(O)c4)oc4cc(O)cc(O)c4c3=O)[C@H](O)[C@@H](O)[C@@H]2O)[C@H](O)[C@H](O)[C@H]1O` [RUTIN], the viability at 10 molar ratio in series [1] was more than 80%. For the same compound, the Activity in the series on Raji [2] amounted to 100%. Further, the viability at 500 molar ratio in series [3] is more than 80%. Further, in series [4], the viability at 1000 molar ratio was 70%. Further, the IC50 in series [7] is reported as 578 molar ratio. For the same compound, the viability at 100 molar ratio in series [8] was more than 80%.
As to `COc1cc(-c2oc3cc(O)cc(O)c3c(=O)c2O[C@@H]2O[C@H](CO[C@@H]3O[C@@H](C)[C@H](O)[C@@H](O)[C@H]3O)[C@@H](O)[C@H](O)[C@H]2O[C@@H]2O[C@@H](C)[C@H](O)[C@@H](O)[C@H]2O)ccc1O`, the viability at 10 molar ratio in series [1] is more than 80%. The Activity in the series on Raji [2] is 100%; in the series with Raji [5] it was 86%; in the series on Raji [6], 19.6%; in the series with Raji [9], 64.8%. Besides, in [3], the viability at 500 molar ratio is more than 80%. For the same compound, in series [4], the viability at 1000 molar ratio came to 70%. The compound further returned an IC50 in [7] of 592 molar ratio. The viability at 100 molar ratio in series [8] is more than 80%.
